NPY-Y2 antag: NPY-Y2 (human) receptor antagonism. P49146. NPY-Y2 expressing cells, antagonist mode. inhibition, % at 2.7 µM. 140,000 tested, 0.99% active; in the data active = inhibition above about 17%;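 note: 0% = vehicle with agonist challenge and 100% = reference antagonist with challenge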
NPY1 pot ag: potentiators or agonists of human neuropeptide Y receptor Y1. NPY-Y1 expressing cells, potentiator/agonist activation. P25929. activation, % at 3.6 µM. 220,000 tested, 0.37% active; in the data active = activation above about 33%, passing the limit was not always enough;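 note: cells stimulated with NPY at EC10 then isoproterenol at EC100; 0% = low agonist plus stimulus and 100% = saturating agonist plus stimulus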
Target sequence (P25929 whole entry, looked up): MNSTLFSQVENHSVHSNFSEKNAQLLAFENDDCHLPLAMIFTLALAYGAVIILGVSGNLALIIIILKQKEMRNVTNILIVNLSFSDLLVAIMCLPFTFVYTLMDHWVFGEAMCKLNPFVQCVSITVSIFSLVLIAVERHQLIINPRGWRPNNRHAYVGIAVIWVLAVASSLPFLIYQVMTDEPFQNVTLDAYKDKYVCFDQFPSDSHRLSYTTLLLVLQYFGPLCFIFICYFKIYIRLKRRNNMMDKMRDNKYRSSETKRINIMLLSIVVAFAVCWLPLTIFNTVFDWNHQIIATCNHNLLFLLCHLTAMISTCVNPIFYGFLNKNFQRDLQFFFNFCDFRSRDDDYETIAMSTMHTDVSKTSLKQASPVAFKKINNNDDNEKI
NPY-Y2 PAM-ag: potentiators or agonists of human neuropeptide Y receptor Y2 | P49146 | cells expressing NPY-Y2, potentiator/agonist read-out | activation, % at 3.6 µM | 220,000 tested, 0.45% active | AID 1359; in the data active = activation above about 27%;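 note: cells stimulated with NPY near EC25 plus isoproterenol at EC100; 0% = vehicle plus submaximal agonist and 100% = vehicle plus saturating agonist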
NPY Y1 blocker: antagonists of human neuropeptide Y receptor Y1. HEK293-CNG Y1 cells, membrane potential fluorescence; NPY at EC95, then isoproterenol. inhibition, % at 3.6 µM. AID 1040. P25929. 200,000 tested, 1% active;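 active = inhibition above the campaign mean inhibition of all tested compounds plus 3 SD, cut at about 20% in these data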;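 note: 0% = DMSO wells given NPY plus isoproterenol and 100% = isoproterenol alone without NPY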
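Test system: HEK293 cells co-expressing NPY Y1 receptor and cyclic-nucleotide gated channel; Also added: NPY (25 nM), isoproterenol (1 µM), Ro 20-1724 (25 µM); Compound dosing: one concentration, 3.6 µM, in 0.4% DMSO; Timing: dye 3 h, compound 60 min room temperature, stimulation 45 min; Technique: Membrane-potential fluorescent dye readout.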
NPY-Y1 confirm: human NPY-Y1 potentiation or agonism, confirmation; shares compounds with NPY1 pot ag; 280 tested, 20% active; activation, % at 3.6 µM; cell-based NPY-Y1 potentiator/agonist assay; in the data active = activation above about 45%;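 note: cells challenged with NPY at its EC10 plus isoproterenol stimulus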
NPY-Y2 counter: NPY-Y2 potentiation or agonism as NPY-Y1 counter-screen; shares compounds with NPY1 pot ag; HEK293-CNG cells, membrane-potential fluorescence (FLIPR), 1536-well; activation, % at 3.6 µM; 280 tested, 20% active; in the data active = activation above about 33%
NPY-Y1 ag: human NPY-Y1 agonism as potentiator counter-screen; shares compounds with NPY1 pot ag; HEK293 Y1-CNGC, membrane potential fluorescence, agonist mode; activation, % at 3.6 µM; 280 tested, 50% active; AID 1697;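 active = percent activation above the mean of DMSO-only control wells plus 3 SD of those wells, cut at about 18% in these data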;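 note: cells challenged with isoproterenol plus Ro 20-1724 with no NPY in test wells; Y1 agonism lowers isoproterenol-driven cAMP and reduces probe fluorescence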
NPY-Y2 agonist: human NPY-Y2 agonism as NPY-Y1 counter-screen. shares compounds with NPY1 pot ag. HEK293 Y2-CNGC, membrane potential fluorescence, agonist mode. activation, % at 3.6 µM. 280 tested, 67% active. AID 1698;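 active = activation above the solvent-only control wells' mean plus 3 SD, cut at about 11% in these data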;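 note: 0% = DMSO with isoproterenol and 100% = 40 nM NPY maximal response; agonism lowers cAMP so well fluorescence drops in active wells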
CNGC counter: CNG channel inhibition, counter-screen for NPY-Y1 potentiators | shares compounds with NPY1 pot ag | HEK293-CNG parental, isoproterenol cAMP, membrane potential fluorescence | inhibition, % at 3.6 µM | 280 tested, 42% active | AID 1704;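 active = inhibition above the mean of stimulated solvent-only control wells plus 3 SD, cut at about 22% in these data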;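 note: 0% = isoproterenol-stimulated DMSO wells and 100% = unstimulated DMSO wells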
Starred values were filed as active, the others as inactive; . = not tested or not shown. The list is not random: actives were taken first. Their share in the collection is about 1.8%.

SMILES	NPY-Y2 antag	NPY1 pot ag	NPY-Y2 PAM-ag	NPY Y1 blocker	NPY-Y1 confirm	NPY-Y2 counter	NPY-Y1 ag	NPY-Y2 agonist	CNGC counter
Cn1nc(C(F)(F)F)c(-c2ccc(F)cc2)c1NC(=O)Nc1ccc(F)cc1	.	48*	38	.	59*	45*	58*	52*	49*
Brc1ccc(C=Nc2ccc(Nc3ccccc3)cc2)s1	2	40*	16	0	2	2	9	17*	8
Cc1cc(C)[n+](-c2ccc(C(C)C)cc2)c2[nH]c(=O)[nH]c(=O)c12	4	19	5	-4	.	.	.	.	.
CCCCCCCCCCCCCCCCn1cc[n+](CC(C)=O)c1	.	58*	23	-4	58*	25	38*	19*	28*
CCOC(=O)Cn1nc(-c2ccc(C)cc2)c2ccccc2c1=O	.	5	-7	3	.	.	.	.	.
C/C=C(\C)C(=O)OC1c2c(ccc3ccc(=O)oc23)OC(C)(C)C1OC(C)=O (stereo not given)	10	-17	-2	4	.	.	.	.	.
NS(=O)(=O)c1ccc(CCNc2ncnc3c2c(-c2ccccc2)cn3-c2ccc(F)cc2)cc1	-1	105*	-7	-6	6	-2	-5	3	5
O=C(Cn1ccc(C(F)(F)F)n1)N=Nc1c(O)[nH]c2ccc(Br)cc12	.	7	0	1	.	.	.	.	.
CSc1ccc(C2NC(=O)c3c(sc4c3CCN(C)C4)N2)cc1 (stereo not given)	2	42*	8	3	4	0	-6	-3	3
COc1ccc2cc(C3(C)NC(=O)NC3=O)ccc2c1 (stereo not given)	-1	68*	8	-7	0	-5	-6	-3	-8
OCCCNc1nc(-c2ccccc2)nc2c1oc1ccccc12	.	7	16	.	.	.	.	.	.
CC(C)(C)NC(=O)C(c1ccc(O)cc1)N(C(=O)Cn1nnc(-c2ccc(F)cc2)n1)c1ccccc1F (stereo not given)	.	52*	-6	-1	14	5	19*	16*	20
CCNC(=O)c1cc(Br)ccc1Cl	0	51*	-10	-2	6	3	0	8	9
COc1ccc2c(c1)c(/C=N/Nc1nc3ccccc3[nH]1)c(C)n2C	.	42*	29	.	60*	47*	42*	50*	36*
COc1ccc(Cl)cc1NC(=O)C(C)N(C)Cc1cccc(Cl)c1Cl (stereo not given)	8	-56	-9	14	.	.	.	.	.
O=C(NC(N1CCCC1)C(Cl)(Cl)Cl)c1ccccc1 (stereo not given)	4	-1	-4	0	.	.	.	.	.
CN(C)C(=O)C1C2NC(=S)N(c3ccccc3)C1(C)Oc1ccccc12 (stereo not given)	.	2	1	-1	.	.	.	.	.
CC(=O)N(Cc1ccco1)C1(C(=O)NC2CCCCC2)CCCCC1	5	19	-3	10	.	.	.	.	.
N#CC1=C(N)OC2=C(C(=O)CC(c3ccco3)C2)C1c1ccc(OCc2c(F)cccc2Cl)cc1 (stereo not given)	3	63*	-27	1	-2	-10	-3	-10	-3
CCOC(=O)c1c(NC(=O)c2ccc(N3C(=O)C4C5C=CC(C5)C4C3=O)cc2)sc2c1CCCC2 (stereo not given)	-1	-25	-2	-2	.	.	.	.	.
CCC(CC)c1nn2c(N)c(/C=C3\C=Nc4ccccc43)c(=O)nc2s1	.	73*	12	.	95*	82*	97*	85*	46*
CC(C)c1ccc2c(c1)CCC1C(C)(CN)CCCC21C (stereo not given)	.	47*	33	.	48*	42*	34*	40*	22
CCOC(=O)N1CCN(C(=O)CN(C2CCCCC2)S(=O)(=O)c2c(C)cc(C)cc2C)CC1	1	71*	-21	3	-7	-5	-13	4	-8
Cc1cc(C)c(NC(=O)c2ccc(CN3CCc4ccccc4C3)cc2)c(C)c1	8	57*	7	1	-15	-9	6	-2	-14
COCCCNc1nc2c(c(=O)[nH]c(=O)n2C)n1CC(O)COc1ccccc1 (stereo not given)	0	96*	29	5	3	2	-1	12*	8
SMILES	NPY-Y2 antag	NPY1 pot ag	NPY-Y2 PAM-ag	NPY Y1 blocker	NPY-Y1 confirm	NPY-Y2 counter	NPY-Y1 ag	NPY-Y2 agonist	CNGC counter
COc1ccc(C(=O)NC2CCCCCC2)cc1S(=O)(=O)Nc1ccc(Br)cc1	2	48*	26	-3	44*	31	42*	31*	40*
CCOC(=O)CSc1nnc(CNC(=O)c2ccc([N+](=O)[O-])cc2)n1C	.	-4	-6	-1	.	.	.	.	.
Cc1cc(C2(c3ccc(O)c(C)c3)OC(=O)c3ccccc32)ccc1O	5	-17	-11	0	.	.	.	.	.
CCCCNC(C(=O)Nc1ccc([N+](=O)[O-])cc1Br)c1ccccc1 (stereo not given)	3	-9	0	13	.	.	.	.	.
CC(C)c1cccc(C(C)C)c1NC(=S)Nc1cccc(Cl)c1	.	8	8	.	.	.	.	.	.
CCOc1ccc(N2C(=O)C(CC(=O)Nc3ccc(F)cc3)N(Cc3ccccn3)C2=S)cc1 (stereo not given)	.	42*	11	-12	47*	32	35*	46*	41*
CN(C)CCCNc1cc(C(C)(C)C)nc2c(-c3ccccc3)cnn12	.	55*	27	.	41	34*	25*	20*	35*
Cc1ccccc1/C=N/Nc1nc2ccccc2[nH]1	.	-34	-23	12	.	.	.	.	.
COc1ccc(OC)c(C2C(C#N)=C(N)Oc3cc(N)ccc32)c1 (stereo not given)	3	-3	-3	2	.	.	.	.	.
CCOC(=O)C(C)(C)N(Cc1cccc(C)c1)S(=O)(=O)c1ccc(Cl)c([N+](=O)[O-])c1	-3	66*	27	-9	34	29	39*	31*	46*
CNCC(O)COc1cccc(OC)c1 (stereo not given)	.	56*	24	-8	15	14	10	18*	-3
N#CCc1nn(-c2ccc(F)cc2)c(N)c1C#N	.	3	8	-1	.	.	.	.	.
COC(=O)c1ccc(NC(=O)CN2CCN(c3ccccc3C)CC2)cc1	10	54*	10	13	-37	-26	-22	-4	-27
C=CCN(c1cccc(C(F)(F)F)c1)S(=O)(=O)c1cccc(C(=O)OCC(=O)NCCC)c1	2	-2	-5	1	.	.	.	.	.
C=CCn1c(SCC(=O)Nc2sccc2C(N)=O)nc2ccc(Cl)cc2c1=O	-2	38*	13	-5	23	18	2	19*	9
CCCC(=O)Nc1ccc2c(c1)nc1n2CCN(C2CCCCC2)C1	.	18	-1	-4	.	.	.	.	.
COC(=O)c1ccc(NC(=O)c2ccc(CN3CCOCC3)cc2)cc1	2	-2	18	-10	.	.	.	.	.
